The source of these data is ChEMBL document CHEMBL1125643, “N-(5-fluorobenzothiazol-2-yl)-2-guanidinothiazole-4-carboxamide. A novel, systemically active antitumor agent effective against 3LL Lewis lung carcinoma” (J Med Chem, 1991).

Where “and” joins values, the source holds several entries; their conditions need not be identical. Identical values can stand only once.

What is called T/C is the result in the treated group divided by that in the control group, in per cent.

Data set [1] deals with Mus sp. As to the kind of experiment: Drug related lethality is percent animals in treated groups dying prior to first tumor related death in untreated groups measured in BDF1 mice after ip administration at 5 mg/kg dose 3 days after tumor challenge. Type of data set: toxicity, organism-based. On the set-up: dose 5 mg/kg, route intraperitoneal. To be noted: in vivo, 72 h.

The test system of data set [2] is Mus sp. The data set is described as follows: Drug related lethality is percent animals in treated groups dying prior to first tumor related death in untreated groups measured in BDF1 mice after ip administration at 10 mg/kg dose 3 days after tumor challenge. The format is toxicity, organism-based. On the set-up: dose 10 mg/kg, route intraperitoneal. The note with it: in vivo, 72 h.

In data set [3] the test system is Mus sp. As to the kind of experiment: In vivo activity measured against 3LL metastasis in BDF1 mice after ip administration at 5 mg/kg dose, dosing on days 3 after tumor challenge. Type of data set: functional, organism-based. On the set-up: dose 5 mg/kg.
Data set [4] relates to Mus sp. As to the kind of experiment: In vivo activity measured against 3LL metastasis in BDF1 mice after ip administration at 10 mg/kg dose, dosing on days 3 after tumor challenge. The format is functional, organism-based. On the set-up: dose 10 mg/kg.
Data set [5] is described as follows: Drug related lethality is percent animals in treated groups dying prior to first tumor related death in untreated groups measured in BDF1 mice after po administration at 100 mg/kg dose. Type of data set: toxicity, organism-based. On the set-up: dose 100 mg/kg, route oral. To be noted: BDF1, mus sp., in vivo, read-out: Lethality. In a few lines:
(§1)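 Female BDF1 mice (18–20 g) were implanted in the tail vein with 6×10^5 3LL cells in 0.20 mL RPMI 1640, seven per group. Drug was dissolved in DMSO (20% final) and diluted with saline to a fine suspension. Mice were dosed orally, 200 μL, from day 2 to day 9 (8 treatments). Lethality is the percentage of treated mice dying before the first tumor-related death among untreated controls.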

Data set [6] is described as follows: Drug related lethality is percent animals in treated groups dying prior to first tumor related death in untreated groups measured in BDF1 mice after ip administration at 400 mg/kg dose. The format is toxicity, organism-based. The note with it: BDF1, mus sp., in vivo, read-out: Lethality. On the set-up: dose 400 mg/kg, route intraperitoneal. In a few lines:
(§2)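 Female BDF1 mice (18–20 g) were implanted in the lateral tail vein with 6×10^5 log-phase 3LL cells in 0.20 mL RPMI 1640 and then randomized, seven per group. Drug was dissolved in DMSO (20% of final volume) and diluted with sterile saline to a fine suspension. Mice received 200 μL ip daily from day 2 to day 9 (8 treatments) and were monitored daily. Lethality counted deaths before the first tumor-related control death.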

Data set [7] concerns Mus sp. As to the kind of experiment: In vivo activity was measured against 3LL metastasis in BDF1 mice after po administration at 100 mg/kg dose, dosing on days 2-8 after tumor challenge. Type of data set: functional. In a few lines: (§3)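 Female BDF1 mice (18–20 g) given 6×10^5 log-phase 3LL cells iv via tail vein in 0.20 mL RPMI 1640, randomized, 7 per group. Drug freshly dissolved in DMSO (20% of final volume) and diluted with sterile saline to a fine suspension. Dosed 200 μL ip or po, 8 treatments from day 2. Survival monitored daily. %T/C = MST treated/MST control × 100, given as mean (s.e.) over repeat experiments.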

A short description of data set [8]: Drug related lethality is percent animals in treated groups dying prior to first tumor related death in untreated groups measured in BDF1 mice after po administration at 25 mg/kg dose. The format is toxicity, organism-based. On the set-up: dose 25 mg/kg, route oral. To be noted: BDF1, mus sp., in vivo, read-out: Lethality. In a few lines:
as §1

The subject of data set [9] is Mus sp. The data set is described as follows: In vivo activity measured against 3LL metastasis in BDF1 mice after ip administration at 50 mg/kg dose, dosing on days 2-8 after tumor challenge. The format is functional. To be noted: route intraperitoneal. In a few lines: as §3
Data set [10] is described as follows: Drug related lethality is percent animals in treated groups dying prior to first tumor related death in untreated groups measured in BDF1 mice after ip administration at 100 mg/kg dose. The format is toxicity, organism-based. On the set-up: dose 100 mg/kg, route intraperitoneal. To be noted: BDF1, mus sp., in vivo, read-out: Lethality. In a few lines: as §2

Data set [11] in a line: Drug related lethality is percent animals in treated groups dying prior to first tumor related death in untreated groups measured in BDF1 mice after ip administration at 200 mg/kg dose. The format is toxicity, organism-based. On the set-up: dose 200 mg/kg, route intraperitoneal. The note with it: BDF1, mus sp., in vivo, read-out: Lethality. In a few lines:
as §2

For data set [12], the system named is Mus sp. The data set is described as follows: In vivo activity measured against 3LL metastasis in BDF1 mice after ip administration at 12.5 mg/kg dose, dosing on days 2-8 after tumor challenge. Type of data set: functional. The note with it: route intraperitoneal. In a few lines: as §3
Data set [13] deals with Mus sp. As to the kind of experiment: In vivo activity measured against 3LL metastasis in BDF1 mice after po administration at 200 mg/kg dose, dosing on days 2-8 after tumor challenge. The format is functional. In a few lines: as §3
Data set [14] relates to Mus sp. As to the kind of experiment: In vivo activity measured against 3LL metastasis in BDF1 mice after po administration at 50 mg/kg dose, dosing on days 2-8 after tumor challenge. The format is functional. In a few lines:
as §3

Data set [15] relates to Mus sp. The data set is described as follows: In vivo activity measured against 3LL metastasis in BDF1 mice after po administration at 25 mg/kg dose, dosing on days 2-8 after tumor challenge. The format is functional. In a few lines:
as §3

Data set [16] can be described thus: Drug related lethality is percent animals in treated groups dying prior to first tumor related death in untreated groups measured in BDF1 mice after ip administration at 50 mg/kg dose. Type of data set: toxicity, organism-based. On the set-up: dose 50 mg/kg, route intraperitoneal. The note with it: BDF1, mus sp., in vivo, read-out: Lethality. In a few lines: as §2

The nature of data set [17]: Drug related lethality is percent animals in treated groups dying prior to first tumor related death in untreated groups measured in BDF1 mice after po administration at 50 mg/kg dose. On the set-up: dose 50 mg/kg, route oral. Type of data set: toxicity, organism-based. To be noted: BDF1, mus sp., in vivo, read-out: Lethality. In a few lines: as §1
The nature of data set [18]: Drug related lethality is percent animals in treated groups dying prior to first tumor related death in untreated groups measured in BDF1 mice after po administration at 200 mg/kg dose. The format is toxicity, organism-based. On the set-up: dose 200 mg/kg, route oral. To be noted: BDF1, mus sp., in vivo, read-out: Lethality. In a few lines:
as §1

For data set [19], the system named is Mus sp. As to the kind of experiment: In vivo activity measured against 3LL metastasis in BDF1 mice after ip administration at 200 mg/kg dose, dosing on days 2-8 after tumor challenge. Type of data set: functional. To be noted: route intraperitoneal. In a few lines:
as §3

Data set [20] is described as follows: Drug related lethality is percent animals in treated groups dying prior to first tumor related death in untreated groups measured in BDF1 mice after ip administration at 25 mg/kg dose. Type of data set: toxicity, organism-based. To be noted: BDF1, mus sp., in vivo, read-out: Lethality. On the set-up: dose 25 mg/kg, route intraperitoneal. In a few lines: as §2

Data set [21] in a line: Drug related lethality is percent animals in treated groups dying prior to first tumor related death in untreated groups measured in BDF1 mice after po administration at 400 mg/kg dose. The note with it: BDF1, mus sp., in vivo, read-out: Lethality. On the set-up: dose 400 mg/kg, route oral. The format is toxicity, organism-based. In a few lines: as §1
Data set [22] deals with Mus sp. The data set is described as follows: In vivo activity measured against 3LL metastasis in BDF1 mice after ip administration at 6.25 mg/kg dose, dosing on days 2-8 after tumor challenge. The format is functional. The note with it: route intraperitoneal. In a few lines: as §3
Data set [23] can be described thus: Drug related lethality is percent animals in treated groups dying prior to first tumor related death in untreated groups measured in BDF1 mice after ip administration at 6.25 mg/kg dose. The format is toxicity, organism-based. On the set-up: dose 6.25 mg/kg, route intraperitoneal. To be noted: BDF1, mus sp., in vivo, read-out: Lethality. In a few lines:
as §2

Data set [24] relates to Mus sp. The data set is described as follows: In vivo activity measured against 3LL metastasis in BDF1 mice after ip administration at 25 mg/kg dose, dosing on days 2-8 after tumor challenge. Type of data set: functional. To be noted: route intraperitoneal. In a few lines:
as §3

Data set [25] is described as follows: Drug related lethality is percent animals in treated groups dying prior to first tumor related death in untreated groups measured in BDF1 mice after ip administration at 12.5 mg/kg dose. To be noted: BDF1, mus sp., in vivo, read-out: Lethality. Type of data set: toxicity, organism-based. On the set-up: dose 12.5 mg/kg, route intraperitoneal. In a few lines:
as §2

Data set [26] in a line: Drug related lethality is percent animals in treated groups dying prior to first tumor related death in untreated groups measured in BDF1 mice after po administration at 12.5 mg/kg dose. On the set-up: dose 12.5 mg/kg, route oral. To be noted: BDF1, mus sp., in vivo, read-out: Lethality. Type of data set: toxicity, organism-based. In a few lines: as §1
For data set [27], the system named is Mus sp. The data set is described as follows: In vivo activity measured against 3LL metastasis in BDF1 mice after ip administration at 100 mg/kg dose, dosing on days 2-8 after tumor challenge. Type of data set: functional. To be noted: route intraperitoneal. In a few lines:
as §3

For the compound CISPLATIN [listing 1 of 2 here], the Lethality in the data set with Mus sp. [1] and with Mus sp. [2] was 0% in each case.
Take CISPLATIN [listing 2 of 2 here]: the T/C in the data set with Mus sp. [3] turned out to be 112%; with Mus sp. [4], 116%.
For the compound `N=C(N)Nc1nc(C(=O)Nc2nc3cc(F)ccc3s2)cs1`, the mortality was 5.7% in [5]; 42.9% in [6]; 1.78% in data set [8]; 0% in data set [10]; 14.3% in data set [11]; 0.43% in [16]. Besides, the mortality in data set [17] amounted to 2%; in [18] it was 22.7%; in data set [20] it was 0%; in data set [21] it was 45.7%; in data set [23] it was 0%; in data set [25], 0%. In data set [26], the mortality came to 0%. Also, the T/C in the data set with Mus sp. [7] was 157.7%; in the data set with Mus sp. [9] it was 153%; in the data set on Mus sp. [12], 149.3%; with Mus sp. [13], 119% and 150.3%; in the data set with Mus sp. [14] it was 140.4%; in the data set on Mus sp. [15], 127%. The T/C came out at 179.7% with Mus sp. [19], 112.7% in the data set on Mus sp. [22], 153.8% in the data set with Mus sp. [24] and 160.7% in the data set with Mus sp. [27].
